Screening data as filed in PubChem.
Shown are actives, neighbours in structure and some others; about 3.4% of the full set was active somewhere.
MKP-1 inh: MKP-1 phosphatase inhibitors, primary screen, biochemical, in vitro | AID 374, 2006 | inhibition, %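 (compounds tested at a single concentration somewhere between 10 and 100 µM)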 | recombinant MKP-1, OMFP hydrolysis fluorescence | Dual specificity protein phosphatase 1 (Homo sapiens), P28562 | 65,000 compounds, 0.15% hits;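 active means inhibition above about 50%, limit read from the data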;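 further: 0% = DMSO max control wells and 100% = wells with enzyme stopped by NaOH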
Hsp90 block: tumor Hsp90 inhibitors, primary screen, cell lysate, fluorescence polarization, NCI-N417 lysate; Cy3B-geldanamycin FP displacement; 64,000 compounds, 0.35% hits; AID 429, 2006; inhibition, % at 30 µM;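 active means inhibition above 50%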;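 further: 0% = tracer plus lysate wells and 100% = tracer alone without lysate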
JNK3 inh: JNK3 kinase activity inhibitors, primary screen, biochemical, human, purified enzyme; Mitogen-activated protein kinase 10 (Homo sapiens), P53779; HTS; inhibition, % at 8 µM; 60,000 compounds, 0.61% hits; AID 746, 2007; in the data active means inhibition above about 17%;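 further: 0% = DMSO and 100% = reference inhibitor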
RORa activator: activators of orphan receptor RORA, primary screen, cell-based, luminescence | Nuclear receptor ROR-alpha (Homo sapiens), P35398 | CHO-K1 Gal4-RORA LBD luciferase reporter; percent increase over mock-subtracted basal signal | activation, % at 10 µM | 65,000 compounds, 1.5% hits | AID 560, 2006;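 active means activation above the mean of all tested compounds plus 3 SD, cut at about 49% in these data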;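 further: 0% = DMSO-treated RORA cells and 100% = added signal equal to DMSO minus mock-transfected cells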
Cdc25B inh: inhibitors of Cdc25B phosphatase catalytic domain, primary screen, biochemical, OMFP fluorescence | M-phase inducer phosphatase 2 (Homo sapiens), P30305 | recombinant Cdc25B, OMFP fluorescence Ex485/Em525 | inhibition, %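 (compounds tested at 10 µM final in the well)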 | 65,000 compounds, 0.1% hits; in the data active means inhibition above about 50%
SF-1 act: activators of human SF-1, primary screen, cell-based, CHO-K1, Gal4-SF-1 LBD, luciferase luminescence | Steroidogenic factor 1 (Homo sapiens), Q13285 | CHO-K1 Gal4-SF-1 LBD luciferase reporter; % increase over DMSO SF-1-specific signal | activation, % at 10 µM | 65,000 compounds, 1.9% hits | AID 522, 2006;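 active means activation above the mean activation of all tested compounds plus 3 SD, cut at about 50% in these data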
Target sequence (Q13285 whole entry, looked up, the tested form may be a part): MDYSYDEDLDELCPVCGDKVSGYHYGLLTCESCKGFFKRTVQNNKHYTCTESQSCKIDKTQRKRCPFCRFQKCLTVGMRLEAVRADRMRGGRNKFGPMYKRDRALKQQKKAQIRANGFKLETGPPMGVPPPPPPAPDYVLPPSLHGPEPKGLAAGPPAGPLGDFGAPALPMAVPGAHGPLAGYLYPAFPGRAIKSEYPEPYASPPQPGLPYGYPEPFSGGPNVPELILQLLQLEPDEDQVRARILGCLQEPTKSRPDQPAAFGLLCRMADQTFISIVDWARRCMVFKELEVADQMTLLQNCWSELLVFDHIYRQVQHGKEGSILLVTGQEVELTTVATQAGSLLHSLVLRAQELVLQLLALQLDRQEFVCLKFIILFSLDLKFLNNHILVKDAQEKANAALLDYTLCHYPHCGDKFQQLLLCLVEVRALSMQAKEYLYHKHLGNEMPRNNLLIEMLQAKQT
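Assay system: CHO-K1 cells co-transfected with Gal4 DBD–human SF-1 LBD, 5xGal4 luciferase reporter / Input: 4,000 cells per well / Incubation: 20 h compound exposure at 37 °C after 1 h cell settling / Detection: SteadyLite luciferase luminescence / Control set: DMSO negative control and −SF1 background wells / Replication: one test per compound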
* hit, by the source's call; nt = no result shown.

SMILES	MKP-1 inh	Hsp90 block	JNK3 inh	RORa activator	Cdc25B inh	SF-1 act
CCN(CC)S(=O)(=O)c1cccc(-c2nc3n(n2)Cc2ccccc2-3)c1	4	-1	9	46	-4	61*
c1coc(C2Nc3ccccc3-c3nc4ccccc4n32)c1 (configuration not stated)	19	nt	nt	71*	-3	76*
Clc1ccc(OCc2nnc(-c3ccccc3Br)o2)c(Cl)c1	9	0	-2	90*	2	30
N#Cc1c(/N=C/c2cccs2)sc2c1CCCCC2	-12	-5	0	39	-9	-12
Cc1cnc(NC(=O)COc2ccccc2)s1	26	-5	-1	54*	-7	82*
CCOc1ccc(NC(=O)CSc2nccn2C)cc1	-6	-2	nt	17	-13	35
COc1ccc(N2CSC3=C(C#N)C(c4ccc(OC)c(OC)c4)CC(=O)N3C2)c(OC)c1 (configuration not stated)	31	77*	3	-18	1	-8
O=C1CC(c2ccco2)Sc2nc3ccccc3n21 (configuration not stated)	7	-8	4	16	4	33
N#C/C(=C\c1c[nH]c2ccccc12)C(=O)c1ccc(O)c(O)c1	nt	72*	nt	nt	nt	nt
COc1cc(C2NC(=O)NC(C)=C2C(=O)OC2CCCCC2)cc(Br)c1O (configuration not stated)	21	-6	10	-22	-19	18
Cc1ccc(N=C(c2cccs2)N2CCOCC2)cc1	-4	0	-4	15	2	-7
O=C(Nc1nnc(C2CCCCC2)s1)c1cccs1	2	-9	0	41	-1	54*
O=C(NCCN1CCOCC1)c1noc2c1CCc1ccccc1-2	3	-4	0	77*	6	41
O=C(CCS(=O)(=O)c1ccc(Cl)cc1)OCC(=O)N1CCCCC1	-3	-4	-11	-10	-11	-10
CC(C)NC(=O)c1cc(-c2ccco2)on1	2	-6	2	5	-7	40
COc1ccc(C(=O)Nc2cccc(OC)c2)cc1	1	-1	5	46	-7	81*
O=C(O)CCn1c(=O)[nH]c2ccccc2c1=O	2	-4	0	-11	-17	-4
O=C(c1ccco1)N1CCN(C(=O)C2CCN(S(=O)(=O)Cc3ccccc3)CC2)CC1	-9	-1	1	0	-6	2
CCn1c(SCc2nc3ccccc3s2)nc2cc(S(=O)(=O)N3CCOCC3)ccc21	32	-14	-5	29	-13	63*
CCOc1cc(N2CCOCC2)c(OCC)cc1NC(=O)CSc1cccc[n+]1[O-]	1	11	0	15	-23	8
CC(=O)Oc1ccc(-c2nc(-c3cccnc3)no2)cc1	-5	-15	5	53*	-6	28
Cn1c(C(=O)NCC2CCCO2)cc2c(=O)[nH]c3ccccc3c21 (configuration not stated)	5	-5	-2	16	-1	-3
c1csc(-c2cnc3ccccc3n2)c1	7	-4	25*	95*	6	50*
Cc1ccc(C(=O)Nc2ncc(Cc3ccccc3)s2)o1	-3	-1	8	-12	-2	61*
CC(C)N(C(=O)CSc1nnc(CN2CCCCCC2=O)n1-c1ccccn1)C(C)C	4	-3	5	-13	-9	-2
SMILES	MKP-1 inh	Hsp90 block	JNK3 inh	RORa activator	Cdc25B inh	SF-1 act
NC(=O)c1c(NC(=O)c2cccs2)sc2c1CCCCCC2	7	-5	3	56*	3	45
Cc1cccc2cc(C#N)c(NCCNS(=O)(=O)c3ccc4c(c3)OCCO4)nc12	15	1	6	-7	-1	17
Cc1nn(-c2ccccc2)c2sc(C(=O)N3CCOCC3)cc12	1	-2	3	58*	4	94*
CC1(C)Cc2c(C#N)c(NCc3ccco3)nc(-c3ccco3)c2CO1	-18	-4	12	6	-35	-19
Cc1ccc(C)c(/C(O)=C2\C(=O)C(=O)N(CCCN(C)C)C2c2cccnc2)c1 (configuration not stated)	-3	-5	nt	8	0	-10
c1ccc(-c2ccccc2-n2cnnn2)cc1	1	-2	-2	9	4	-21
c1ccc(Nc2nc3ccccc3[nH]2)nc1	3	1	-2	79*	9	55*
O=C(CSc1ncn[nH]1)Nc1nnc(-c2ccccc2)s1	-5	2	-3	56*	-5	-16
COC(=O)c1c(C#N)c(N)nc2c1CCCC2	-18	1	19*	-5	1	-4
Cc1ccc(NC(=O)c2ocnc2C)cc1Cl	23	-5	nt	61*	-15	72*
Cc1cc(NC(=O)c2ccco2)ncc1NC(=O)Cc1ccccc1	-4	-2	-8	57*	-6	41
CCOC(=O)c1sc2nc3c(cc2c1N)COC(C)(C)C3	3	-4	-1	39	-1	53*
Nc1c(N2CCOCC2)cc(Cl)c2nonc12	-15	-5	-3	17	-5	9
O=C(CSc1nnc(NCc2ccccc2)s1)c1ccco1	-16	-3	-3	4	2	-12
Cc1c(C#N)c2ccccc2n1CC(=O)N1CCCC1	3	-10	-4	-20	-8	0
COC(=O)c1ccc2c(c1)SC1=C(CCCC1=O)N2	6	85*	-25	6	1	20
CC(=O)Nc1ccc2nc(-c3ccccn3)[nH]c2c1	-8	4	3	65*	2	48
CC(=O)Nc1c(O)nc(SCC(=O)Nc2ccc(C(C)=O)cc2)[nH]c1=O	-2	0	5	58*	-5	50*
S=c1[nH]nc(-c2cccc(Br)c2)o1	-5	2	19*	-12	1	7
CC(C)N1C(=S)SC2CS(=O)(=O)C=C21 (configuration not stated)	-6	1	5	-10	10	-5
CN1CCc2cc(Cl)c(O)cc2[C@@H](c2ccccc2)C1	nt	0	nt	nt	nt	nt
Nc1nc2ccc(C(=O)Nc3ccccc3)cc2s1	-3	-1	-2	62*	-13	90*
COc1ccc2c(c1)Cc1sc(NC(C)=O)nc1-2	-6	-6	-11	42	7	77*
N#C/C(C(=O)Oc1ccccc1)=C1\C=CC=CN1	4	0	-3	58*	-6	35
CCOC(=O)c1cnc(SCc2nc(N)nc(Nc3ccc(C)cc3)n2)nc1N	10	3	8	15	1	10
